Laboratory results: ChEMBL document CHEMBL3407478, “Development of a series of aryl pyrimidine kynurenine monooxygenase inhibitors as potential therapeutic agents for the treatment of Huntington's disease” (J Med Chem, 2015)
Active and inactive are the calls of the source. No cut-off for these calls is given here.

Tests used:
[1] = molecular target: Kynurenine 3-monooxygenase (Mus musculus, UniProt Q91WN4); test: Inhibition of mouse KMO assessed as conversion of kynurenine to 3-hydroxykynurenine by LC-MS/MS analysis
How it was run: (§1)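 Mitochondrial fractions from mouse or rat liver tissue used as KMO source. Conversion of kynurenine to 3-hydroxykynurenine quantified by LC-MS/MS; IC50 averaged from triplicate tests.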

[2] = molecular target: T1, Kynurenine 3-monooxygenase (Rattus norvegicus, UniProt O88867); test: Inhibition of rat KMO assessed as conversion of kynurenine to 3-hydroxykynurenine by LC-MS/MS analysis; how it was run: as §1
[3] = molecular target: T1, Kynurenine 3-monooxygenase; test: Inhibition of KMO in rat microglia cells; format: cell-based
How it was run: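 Freshly isolated neonatal rat microglial cultures, induced to express KMO by a pro-inflammatory protocol. Exogenous KYN added; conversion to 3-HK monitored by mass spectrometry.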

[4] = Volume of distribution at steady state in Sprague-Dawley rat plasma at 6.2 mg equivalents/kg, iv; format: ADME, cell-free; conditions: read-out: Vdss
How it was run: (§2)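 Nonfasted male Sprague-Dawley rats (300−370 g). Single iv tail-vein dose of 6.2 mg equiv/kg (1.24 mg equiv/mL in DMSO:PEG400:water 10:40:50) or oral gavage of 12 mg equiv/kg (1.20 mg equiv/mL in 10% hydroxypropyl-β-cyclodextrin). Terminal bleeds under isoflurane (N = 3) at 0.083−24 h; heparin plasma; tissues snap-frozen.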

[5] = Half life at steady state in Sprague-Dawley rat plasma at 6.2 mg equivalents/kg, iv; format: ADME, cell-free
Plasma [6] = test: Dose normalized Cmax in Sprague-Dawley rat plasma at 12 mg equivalents/kg, po after 1 hr; format: ADME, organism-based; conditions: in vivo
Brain [7] = test: Dose normalized Cmax in Sprague-Dawley rat brain at 6.2 mg equivalents/kg, iv; format: ADME, tissue-based; conditions: in vivo
[8] = Half life in Sprague-Dawley rat brain at 6.2 mg equivalents/kg, iv; format: ADME, tissue-based
[9] = Tmax in Sprague-Dawley rat brain at 12 mg equivalents/kg, po; format: ADME, tissue-based; how it was run: as §2
Plasma [10] = test: Dose normalized Cmax in Sprague-Dawley rat plasma at 10 mg equivalents/kg, po after 0.25 to 12 hrs; format: ADME, organism-based; conditions: in vivo
How it was run: (§3)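 Male Sprague-Dawley rats given a single oral dose of 10 mg equiv/kg as a 2 mg equiv/mL solution in 10% hydroxypropyl-β-cyclodextrin. Plasma, liver, kidney, cortex, striatum and CSF levels were measured from 0.25 to 12 h. Brain tissue was taken from nonperfused brains. CSF AUCN covers 0–8 h because the elimination phase was undefined.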

[11] = Half life in Sprague-Dawley rat plasma at 10 mg equivalents/kg, po after 0.25 to 12 hrs; format: ADME, organism-based; how it was run: as §3
Cerebrospinal fluid = test: Dose normalized Cmax in Sprague-Dawley rat CSF at 10 mg equivalents/kg, po after 0.25 to 12 hrs; format: ADME, organism-based; conditions: in vivo; how it was run: as §3
[12] = Tmax in Sprague-Dawley rat CSF at 10 mg equivalents/kg, po after 0.25 to 12 hrs; format: ADME, organism-based, Cerebrospinal fluid
How it was run: (§4)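 Fed male Sprague-Dawley rats given a single oral dose of 10 mg equiv/kg as 2 mg equiv/mL in 10% hydroxypropyl-β-cyclodextrin. Plasma, CSF, kidney, liver, and cortex and striatum from nonperfused brains sampled from 0.25 to 12 h.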

Cortex = test: Dose normalized Cmax in Sprague-Dawley rat cortex at 10 mg equivalents/kg, po after 0.25 to 12 hrs; format: ADME, organism-based; conditions: in vivo; how it was run: as §3
[13] = Tmax in Sprague-Dawley rat cortex at 10 mg equivalents/kg, po after 0.25 to 12 hrs; format: ADME, organism-based; how it was run: as §4
[14] = Half life in Sprague-Dawley rat cortex at 10 mg equivalents/kg, po after 0.25 to 12 hrs; format: ADME, organism-based
How it was run: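 Nonfasted male Sprague-Dawley rats; single oral dose 10 mg equiv/kg as 2 mg equiv/mL solution in 10% hydroxypropyl-β-cyclodextrin. Cortex taken from nonperfused brains, sampled 0.25 to 12 h after dosing. Drug measured by LC-MS/MS; half-life derived from concentration-time profile.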

Striatum = test: Dose normalized Cmax in Sprague-Dawley rat striatum at 10 mg equivalents/kg, po after 0.25 to 12 hrs; format: ADME, organism-based; conditions: in vivo; how it was run: as §3
Kidney [15] = test: Dose normalized AUC (0 to infinity) in Sprague-Dawley rat kidney at 10 mg equivalents/kg, po after 0.25 to 12 hrs; format: ADME, organism-based; conditions: in vivo; how it was run: as §3
Kidney [16] = test: Dose normalized Cmax in Sprague-Dawley rat kidney at 10 mg equivalents/kg, po after 0.25 to 12 hrs; format: ADME, organism-based; conditions: in vivo; how it was run: as §3
Liver = test: Dose normalized Cmax in Sprague-Dawley rat liver at 10 mg equivalents/kg, po after 0.25 to 12 hrs; format: ADME, organism-based; conditions: in vivo; how it was run: as §3
[17] = Tmax in Sprague-Dawley rat liver at 10 mg equivalents/kg, po after 0.25 to 12 hrs; format: ADME, organism-based; how it was run: as §4
[18] = Half life in Sprague-Dawley rat liver at 10 mg equivalents/kg, po after 0.25 to 12 hrs; format: ADME, organism-based; how it was run: as §3
Brain [19] = test: Dose normalized AUC (0 to infinity) in wild-type FVB/N mouse brain at 5 mg equivalents/kg, iv by LC-MS/MS analysis; format: ADME, organism-based; conditions: in vivo
How it was run: (§5)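 Male mice given a single 5 mg equiv/kg iv bolus: FVB wild type, Bcrp(−/−), Mdr1a/b(−/−) and Mdr1a/b(−/−)/Bcrp(−/−). Brain and plasma concentration–time profiles were used to derive dose-normalized AUC (0–infinity).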

Brain [20] = test: Dose normalized AUC (0 to infinity) in BCRP knock out FVB/N mouse brain at 5 mg equivalents/kg, iv by LC-MS/MS analysis; format: ADME, organism-based; conditions: in vivo; how it was run: as §5
Brain [21] = test: Dose normalized AUC (0 to infinity) in MDR1a knock out FVB/N mouse brain at 5 mg equivalents/kg, iv by LC-MS/MS analysis; format: ADME, organism-based; conditions: in vivo; how it was run: as §5
Rattus norvegicus [22] = test: Inhibition of KMO in Sprague-Dawley rat plasma assessed as time duration for elevation in anthranilic acid plasma level at 10 mg/kg, po by […] analysis; format: functional
How it was run: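 Sprague-Dawley rats given a single 10 mg/kg oral dose. KYN, 3-HK, KYNA and AA were quantified in plasma by LC-MS/MS at multiple time points.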

Rattus norvegicus [23] = test: Inhibition of KMO in Sprague-Dawley rat striatum brain microdialysate assessed as time duration for elevation in kynurenine level at 10 mg/kg, po by […] analysis; format: functional
How it was run: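 Freely moving Sprague-Dawley rats given 10 mg/kg po, with a microdialysis probe implanted in the striatum. Dialysate was sampled over 0–240 min for free compound and for KYN, KYNA, AA and 3-HK, quantified by LC-MS/MS. Metabolite changes were compared with t = 0 min by 2-way ANOVA.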

Rattus norvegicus [24] = test: Inhibition of KMO in po dosed Sprague-Dawley rat plasma assessed as elevation in kynurenine plasma level by […] analysis; format: functional, organism-based
Rattus norvegicus [25] = test: Inhibition of KMO in po dosed Sprague-Dawley rat plasma assessed as elevation in kynurenic acid plasma level by […] analysis; format: functional, organism-based
Rattus norvegicus [26] = test: Inhibition of KMO in po dosed Sprague-Dawley rat plasma assessed as reduction in 3-hydroxykynurenice acid plasma level by […] analysis; format: functional, organism-based
[27] = Oral bioavailability in Sprague-Dawley rat plasma at 12 mg equivalents/kg
Rattus norvegicus [28] = test: Inhibition of KMO in po dosed Sprague-Dawley rat plasma assessed as reduction in quinolinic acid plasma level by LC-MS/MS analysis

T1 sequence (O88867 whole entry): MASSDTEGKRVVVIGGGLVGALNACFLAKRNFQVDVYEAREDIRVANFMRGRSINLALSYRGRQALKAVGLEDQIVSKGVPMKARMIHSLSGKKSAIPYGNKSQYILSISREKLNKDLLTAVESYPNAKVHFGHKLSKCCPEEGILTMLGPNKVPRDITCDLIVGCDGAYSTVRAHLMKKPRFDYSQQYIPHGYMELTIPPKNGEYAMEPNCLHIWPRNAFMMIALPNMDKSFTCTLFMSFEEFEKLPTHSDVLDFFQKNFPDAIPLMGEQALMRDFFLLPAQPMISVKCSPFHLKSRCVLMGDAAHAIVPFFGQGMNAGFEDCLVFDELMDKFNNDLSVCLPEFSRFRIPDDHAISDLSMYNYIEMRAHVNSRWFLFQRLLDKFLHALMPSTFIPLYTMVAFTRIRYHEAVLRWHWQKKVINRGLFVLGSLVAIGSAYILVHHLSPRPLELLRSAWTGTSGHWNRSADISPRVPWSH
Sequence of Kynurenine 3-monooxygenase (Mus musculus, UniProt Q91WN4) (Q91WN4 whole entry): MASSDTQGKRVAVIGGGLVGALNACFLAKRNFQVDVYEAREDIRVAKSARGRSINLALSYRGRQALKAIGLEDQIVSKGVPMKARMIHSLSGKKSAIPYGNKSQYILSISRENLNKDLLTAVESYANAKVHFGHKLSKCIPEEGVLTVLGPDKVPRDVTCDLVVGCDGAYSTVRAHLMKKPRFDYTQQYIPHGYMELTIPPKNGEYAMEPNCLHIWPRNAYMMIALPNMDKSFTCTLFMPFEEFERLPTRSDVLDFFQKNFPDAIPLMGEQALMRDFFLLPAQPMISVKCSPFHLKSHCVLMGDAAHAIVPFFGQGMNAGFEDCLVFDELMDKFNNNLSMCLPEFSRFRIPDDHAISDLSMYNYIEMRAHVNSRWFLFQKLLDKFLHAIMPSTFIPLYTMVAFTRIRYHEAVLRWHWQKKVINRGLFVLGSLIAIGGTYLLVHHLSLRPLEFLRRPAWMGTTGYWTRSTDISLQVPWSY

Structure (SMILES): O=C(O)c1cc(-c2ccc(OC3CC3)c(Cl)c2)ncn1
- IC50 [1]: 5.1 nM
- IC50 [2]: 4 nM
- IC50 [3]: 72 nM
- Vd [4]: 0.32 L/kg
- half-life [5]: 1.8 h
- Cmax/dose (Plasma [6]): 1.9 µM·kg/mg
- Cmax/dose (Brain [7]): 0.25 µM·kg/mg
- half-life [8]: 0.7 h
- Tmax [9]: 1 h
- Cmax/dose (Plasma [10]): 2.6 µM·kg/mg
- half-life [11]: 1.7 h
- Cmax/dose (Cerebrospinal fluid): 0.011 µM·kg/mg
- Tmax [12]: 0.5 h
- Cmax/dose (Cortex): 0.03 µM·kg/mg
- Tmax [13]: 0.5 h
- half-life [14]: 1.9 h
- Cmax/dose (Striatum): 0.047 µM·kg/mg
- AUC/dose (Kidney [15]): 70 µM·kg·h/mg
- Cmax/dose (Kidney [16]): 26 µM·kg/mg
- Cmax/dose (Liver): 9.3 µM·kg/mg
- Tmax [17]: 0.5 h
- half-life [18]: 2.5 h
- AUC/dose (Brain [19]): 0.066 µM·kg·h/mg
- AUC/dose (Brain [20]): 0.17 µM·kg·h/mg
- AUC/dose (Brain [21]): 0.073 µM·kg·h/mg
- Time (Rattus norvegicus [22]): 8 h
- Time (Rattus norvegicus [23]): 40 min
- inhibition (Rattus norvegicus [24]): Dose-dependent effect
- inhibition (Rattus norvegicus [25]): Dose-dependent effect
- inhibition (Rattus norvegicus [26]): Active
- bioavailability [27]: 64%
- inhibition (Rattus norvegicus [28]): Dose-dependent effect
